# Screening data as filed in PubChem BioAssay.
# Rows were chosen to be rich in hits. Some 2.3% of all compounds tested hit in one or more screens of this group.
# TRPC4 PAM: allosterically enhances the mouse TRPC4 cation channel; hit rate 0.42% among 310,000; B-score at 10 µM; Q9QUQ5; HEK293 TRPC4beta/mu-opioid, DAMGO EC20, Fluo-4 Ca2+ flux; stronger effect = higher value;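 active = B-score of calcium response area above 5 SD of library B-scores, with initial fluorescence ratio within 5 SD of library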;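 note: B-score of integrated fluorescence ratio over time as area under calcium response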
# TRPC4 block: TRPC4 (mouse) channel inhibition; Q9QUQ5; HEK293 TRPC4beta/mu-opioid, DAMGO-evoked Fluo4 calcium flux; stronger effect = lower value; B-score at 10 µM; hit rate 0.39% among 300,000;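 active = B-score over 3 SD under the library average, no early fluorescence shift, positive overall ratio signal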
#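 Material: HEK293 cells with stable TRPC4beta plus mu-opioid receptor expression / Probe or stimulus: DAMGO in two steps, submaximal then maximal / Compound: single concentration per test compound / Technique: kinetic Fluo4 fluorescence imaging of calcium influx / Read-out: per-well B score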
# TRPC6 act: activators of mouse TRPC6 channel | Q61143 | HEK293-TRPC6 membrane potential dye fluorescence; stronger effect = higher value | B-score at 10 µM | hit rate 0.13% among 310,000 | AID 2550;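 active = B-score of the integrated fluorescence ratio above library mean plus 3 SD, and starting fluorescence ratio within library mean plus 5 SD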;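 note: higher score means more depolarization so channel activation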
# TRPC4 act: opens the mouse TRPC4 cation channel | HEK293 TRPC4beta/mu-opioid, Fluo4 calcium fluorescence; stronger effect = higher value | B-score at 10 µM | hit rate 0.49% among 310,000;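 active = B-score above 5 SD of library B-scores, and initial fluorescence ratio not above library mean plus 5 SD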;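 note: positive B-score marks a calcium rise read as TRPC4 activation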
#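 Incubation: 45 min room-temperature Fluo4 loading, 110 s read / System: HEK293 cells stably co-expressing mouse TRPC4beta and mu-opioid receptor / Signal: Fluo4 fluorescence, kinetic / Control set: buffer (low) and maximal DAMGO (high) / Measure: integrated baseline-normalised fluorescence ratio, converted to per-well B score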
# TRPC6 inhibitor: mouse TRPC6 channel inhibition; B-score at 10 µM; AID 2553; hit rate 1.1% among 310,000; HEK293-TRPC6, membrane potential dye, ACh-evoked depolarization; stronger effect = lower value; Q61143;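 active = B-score under library mean minus 3 SD, initial fluorescence not abnormally high, positive integrated signal ratio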;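 note: B-score derived from integrated fluorescence ratio over the kinetic read; more negative B-score means stronger inhibition of depolarization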
# Active calls of the source: *; i = inactive; . = no result shown.
SMILES,TRPC4 PAM,TRPC4 block,TRPC6 act,TRPC4 act,TRPC6 inhibitor
Cc1cc(OCC(=O)N2CCCC2)cc(C)c1Cl,i,i,i,84*,i
C=CCn1c(SCC(=O)Nc2sc3c(c2C#N)CCC3)nnc1C1COc2ccccc2O1 (configuration not stated),i,i,i,i,i
CC(C)CC(NS(=O)(=O)OCC(Cl)(Cl)Cl)c1ccccc1 (configuration not stated),i,.,i,i,i
Cc1ccc(CN2CCC(n3nccc3NC(=O)CCOc3ccccc3)CC2)cc1C,i,-6*,i,i,i
CN(C)/C=N/c1sc2c(c1C#N)CCCC2,i,i,i,i,i
COc1cccc(OC)c1C(=O)NC(C)C12CC3CC(CC(C3)C1)C2 (configuration not stated),i,i,i,i,i
COc1ccc(O)c(CN2CCCC(N3CCN(c4ccccc4OC)CC3)C2)c1 (configuration not stated),i,i,i,43*,i
CCN1CCN(c2ccc(S(=O)(=O)N3CCCCC3)cc2NC(=O)Cc2ccc(Cl)c(Cl)c2)CC1,i,i,i,43*,i
CC1CCCN(C(C(=O)NC2CCCCC2)c2cc3c(cc2[N+](=O)[O-])OCO3)C1 (configuration not stated),i,i,i,i,i
CC(/C=N/n1c(-c2cccnc2)n[nH]c1=S)=C\c1ccccc1,i,i,i,i,i
Cn1c(=O)c2c(nc(CN3CCc4ccccc4C3)n2Cc2ccc(F)cc2)n(C)c1=O,23*,i,i,i,i
O=C(N/N=C\c1ccccn1)C1COc2cc3ccccc3cc2O1 (configuration not stated),i,i,i,53*,i
O=C(CC1SC(=O)NC1=O)Nc1ccc(Cl)cc1 (configuration not stated),i,i,i,45*,i
Cc1cc(C)c(S(=O)(=O)N2CCCCC2CCNC(=O)C(=O)NCc2ccco2)c(C)c1 (configuration not stated),i,i,i,i,i
COc1ccc(-c2cc(C(F)(F)F)c3c(N)c(C(=O)NCCSC)sc3n2)cc1,i,i,i,i,i
COc1ccc(N/C(C)=C2/C(=O)C(=O)N(CCO)C2c2ccc([N+](=O)[O-])cc2)cc1 (configuration not stated),137*,i,i,i,i
COc1cccc(NC(=O)CCC2CCN(C(=O)c3ccc(C(C)=O)s3)CC2)c1,i,i,i,i,i
COc1ccc(C(=O)NC(=S)NNC(=O)COc2ccccc2)cc1,i,i,i,i,i
COC(=O)c1ccc(CN2CCC(Oc3cccc(C(=O)N4CCCC4)c3)CC2)cc1,i,i,i,i,i
CC(NCc1cc(Br)ccc1OCC(=O)NCc1ccccc1)c1ccccc1 (configuration not stated),i,-8*,i,61*,i
Cc1cc(-c2csc3ncnc(N4CCN(C)CC4)c23)cc(C)c1C,i,-7*,i,i,i
OCc1nc2ccccc2n1CCOc1ccccc1,i,-6*,i,i,i
Cc1cc(SCC#N)nc2ccccc12,i,-6*,i,i,i
COc1ccc(NS(=O)(=O)c2csc(C(N)=O)c2)cc1OC,16*,i,i,i,i
COc1cccc(C(C(=O)NCC2CCCO2)N(C(=O)Cn2nnc3ccccc32)c2ccc(NC(C)=O)cc2)c1OC (configuration not stated),i,i,i,i,i
SMILES,TRPC4 PAM,TRPC4 block,TRPC6 act,TRPC4 act,TRPC6 inhibitor
c1ccc(Nc2nc(Nc3ccccc3)nc(N3CCNCC3)n2)cc1,i,i,i,146*,i
CCCC1=[N+](CC(=O)c2ccc(C)cc2)CCn2cccc21,i,-6*,i,i,i
CN(C)C(CNC(=O)NC1CCCCC1)c1cccnc1 (configuration not stated),i,i,i,105*,i
COc1cc(/C=C/C(=O)OCC(=O)Nc2c(C)n(C)n(-c3ccccc3)c2=O)ccc1OCC#N,i,i,i,125*,i
Cc1ccc(C(C)(C)C)c(OCCCn2ccnc2)c1,i,i,i,i,i
Cc1cc(C)nc(NC(N)=NC2CCCCC2)n1,i,-9*,i,i,i
O=C(NCCc1ccccc1)c1ccc(Cl)cc1[N+](=O)[O-],i,i,i,i,i
COc1ccc(NS(=O)(=O)c2cccs2)cc1S(=O)(=O)N1CCCCC1,i,i,i,i,i
O=C(CSc1nc2ccccc2c(=O)[nH]1)c1cccs1,i,i,i,i,i
Cc1ccc(OCc2ccc(C(=O)N3CCCC3)o2)cc1C,i,i,i,i,i
CN1CCN(c2nc3c(c(=O)n(C)c(=O)n3C)n2Cc2ccccc2)CC1,i,i,i,i,i
Cc1ccccc1NS(=O)(=O)c1ccc2[nH]cc(C(=O)NCCCN3CCOCC3)c(=O)c2c1,i,.,i,i,-6*
OCC1(CCc2ccccc2)CCN(Cc2c(F)ccc(F)c2F)CC1,i,i,i,i,i
Cc1ccccc1-n1c(=O)c2c(n3cnnc13)-c1ccccc1CC21CCCCC1,16*,i,i,i,i
Cc1nc(NC(=O)CN2CCC(O)(c3ccc(F)cc3)CC2)sc1C,i,i,i,i,i
N=c1c2c(-c3ccccc3)c(-c3ccccc3)n(Cc3ccccc3)c2ncn1CCCn1ccnc1,i,i,i,i,-6.6*
CN(C)CCCN(C(=O)c1ccc(Br)s1)c1nc2cc3c(cc2s1)OCO3,i,-7*,i,i,i
CN(C)CCn1c(=S)[nH]c2ccccc2c1=O,11*,i,i,i,i
CN(C)CCCN(C(=O)c1ccc(S(=O)(=O)N2CCc3ccccc3C2)cc1)c1nc2c(F)cc(F)cc2s1,i,i,i,58*,i
CCOc1ccc2[nH]c3c(N4CCN(c5ccccn5)CC4)ncnc3c2c1,i,-6*,i,i,i
COc1cc(C(=O)OC(C)CN2C(C)CCCC2C)cc(OC)c1OC (configuration not stated),i,i,i,i,i
CN(C)CCNc1ccc(Cl)cc1[N+](=O)[O-],21*,i,i,i,i
